tested on: not listed separately; test: Cytotoxicity against mock-infected MDBK cells after 48 to 96 hrs by MTT assay; format: cell-based, Bos taurus; conditions: cattle
Summary of the method: (§1)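 Mock-infected MDBK (6 × 10^5 cells/mL; MEM-E, 10% horse serum, 1 mM pyruvate) or BHK (1 × 10^6 cells/mL; MEM-E, 10% FBS) cells were incubated at 37 °C, 5% CO2 with serial dilutions from 100 µM, 1:5. Viability by MTT after 48–96 h. CC50 from linear regression against untreated controls.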

| Structure (SMILES) | CC50 |
| --- | --- |
| CC1(c2nc3cc(Cl)c(Cl)cc3[nH]2)CCC(CO)C(C)(C)O1 (configuration not stated) | > 100 µM |
| c1ccc2[nH]c(C3CCCCO3)nc2c1 (configuration not stated) | > 100 µM |
| c1ccc2c(c1)ncn2C1CCCCO1 (configuration not stated) | > 100 µM |
| Clc1cc2ncn(C3CCCO3)c2cc1Cl (configuration not stated) | > 100 µM |
| CC1(c2nc3ccccc3[nH]2)CCC(C(N)=O)C(C)(C)O1 (configuration not stated) | > 100 µM |
| CC1(c2nc3ccccc3[nH]2)CCC(C#N)C(C)(C)O1 (configuration not stated) | > 100 µM |

tested on: Human alphaherpesvirus 1; test: Antiviral activity against HSV1 infected in african green monkey Vero 76 cells assessed as reduction in plaque number after 3 days by plaque reduction assay; format: functional, organism-based; conditions: Human alphaherpesvirus 1, Vero, 72 h

| Structure (SMILES) | EC50 |
| --- | --- |
| CC1(c2nc3cc(Cl)c(Cl)cc3[nH]2)CCC(CO)C(C)(C)O1 (configuration not stated) | 60 µM |
| c1ccc2[nH]c(C3CCCCO3)nc2c1 (configuration not stated) | > 100 µM |
| CC1(c2nc3ccccc3[nH]2)CCC(C(N)=O)C(C)(C)O1 (configuration not stated) | > 100 µM |
| CC1(c2nc3ccccc3[nH]2)CCC(C#N)C(C)(C)O1 (configuration not stated) | > 100 µM |

tested on: not listed separately; test: Cytotoxicity against mock-infected BHK21 cells after 48 to 96 hrs by MTT assay; format: functional; conditions: Mesocricetus auratus, BHK-21; summary of the method: as §1

| Structure (SMILES) | CC50 |
| --- | --- |
| CC1(c2nc3cc(Cl)c(Cl)cc3[nH]2)CCC(CO)C(C)(C)O1 (configuration not stated) | > 100 µM |
| c1ccc2[nH]c(C3CCCCO3)nc2c1 (configuration not stated) | > 100 µM |
| c1ccc2c(c1)ncn2C1CCCCO1 (configuration not stated) | > 100 µM |
| Clc1cc2ncn(C3CCCO3)c2cc1Cl (configuration not stated) | > 100 µM |
| CC1(c2nc3ccccc3[nH]2)CCC(C(N)=O)C(C)(C)O1 (configuration not stated) | > 100 µM |
| CC1(c2nc3ccccc3[nH]2)CCC(C#N)C(C)(C)O1 (configuration not stated) | > 100 µM |

tested on: Reovirus sp.; test: Antiviral activity against Reovirus type-1 infected in BHK21 cells assessed as inhibition of virus-induced cytopathogenicity after 3 to 4 days by MTT assay; format: functional, organism-based; conditions: BHK-21

| Structure (SMILES) | EC50 |
| --- | --- |
| CC1(c2nc3cc(Cl)c(Cl)cc3[nH]2)CCC(CO)C(C)(C)O1 (configuration not stated) | > 100 µM |
| c1ccc2[nH]c(C3CCCCO3)nc2c1 (configuration not stated) | > 100 µM |
| Clc1cc2ncn(C3CCCO3)c2cc1Cl (configuration not stated) | > 100 µM |
| CC1(c2nc3ccccc3[nH]2)CCC(C(N)=O)C(C)(C)O1 (configuration not stated) | > 100 µM |
| CC1(c2nc3ccccc3[nH]2)CCC(C#N)C(C)(C)O1 (configuration not stated) | > 100 µM |

tested on: Yellow fever virus; test: Antiviral activity against Yellow fever virus infected in BHK21 cells assessed as inhibition of virus-induced cytopathogenicity after 3 to 4 days by MTT assay; format: functional, organism-based; conditions: BHK-21

| Structure (SMILES) | EC50 |
| --- | --- |
| CC1(c2nc3cc(Cl)c(Cl)cc3[nH]2)CCC(CO)C(C)(C)O1 (configuration not stated) | > 100 µM |
| c1ccc2[nH]c(C3CCCCO3)nc2c1 (configuration not stated) | > 100 µM |
| c1ccc2c(c1)ncn2C1CCCCO1 (configuration not stated) | > 100 µM |
| Clc1cc2ncn(C3CCCO3)c2cc1Cl (configuration not stated) | > 100 µM |
| CC1(c2nc3ccccc3[nH]2)CCC(C(N)=O)C(C)(C)O1 (configuration not stated) | > 100 µM |
| CC1(c2nc3ccccc3[nH]2)CCC(C#N)C(C)(C)O1 (configuration not stated) | > 100 µM |

tested on: Poliovirus 1; test: Antiviral activity against Poliovirus type 1 Sabin strain infected in african green monkey Vero 76 cells assessed as reduction in plaque number after 2 days by plaque reduction assay; format: functional, organism-based; conditions: Enterovirus C, 48 h

| Structure (SMILES) | EC50 |
| --- | --- |
| CC1(c2nc3cc(Cl)c(Cl)cc3[nH]2)CCC(CO)C(C)(C)O1 (configuration not stated) | 12 µM |
| c1ccc2[nH]c(C3CCCCO3)nc2c1 (configuration not stated) | > 100 µM |
| CC1(c2nc3ccccc3[nH]2)CCC(C(N)=O)C(C)(C)O1 (configuration not stated) | > 100 µM |
| CC1(c2nc3ccccc3[nH]2)CCC(C#N)C(C)(C)O1 (configuration not stated) | > 100 µM |

tested on: Vesicular stomatitis virus; test: Antiviral activity against Vesicular stomatitis virus infected in african green monkey Vero 76 cells assessed as reduction in plaque number after 2 days by plaque reduction assay; format: functional, organism-based; conditions: 48 h

| Structure (SMILES) | EC50 |
| --- | --- |
| CC1(c2nc3cc(Cl)c(Cl)cc3[nH]2)CCC(CO)C(C)(C)O1 (configuration not stated) | > 100 µM |
| c1ccc2[nH]c(C3CCCCO3)nc2c1 (configuration not stated) | > 100 µM |
| CC1(c2nc3ccccc3[nH]2)CCC(C(N)=O)C(C)(C)O1 (configuration not stated) | > 100 µM |
| CC1(c2nc3ccccc3[nH]2)CCC(C#N)C(C)(C)O1 (configuration not stated) | > 100 µM |

tested on: not listed separately; test: Cytotoxicity against mock-infected human MT4 cells after 96 hrs by MTT assay; format: cell-based; conditions: not given
Summary of the method: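 Exponentially growing MT-4 cells were seeded at 1 × 10^5 cells/mL in RPMI-1640 with 10% FBS and held at 37 °C, 5% CO2 with serial compound dilutions. Viability was read by MTT after 96 h. CC50 from linear regression against untreated controls.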

| Structure (SMILES) | CC50 at 96 h |
| --- | --- |
| CC1(c2nc3cc(Cl)c(Cl)cc3[nH]2)CCC(CO)C(C)(C)O1 (configuration not stated) | 33 µM |
| c1ccc2[nH]c(C3CCCCO3)nc2c1 (configuration not stated) | > 100 µM |
| c1ccc2c(c1)ncn2C1CCCCO1 (configuration not stated) | > 100 µM |
| Clc1cc2ncn(C3CCCO3)c2cc1Cl (configuration not stated) | > 100 µM |
| CC1(c2nc3ccccc3[nH]2)CCC(C(N)=O)C(C)(C)O1 (configuration not stated) | > 100 µM |
| CC1(c2nc3ccccc3[nH]2)CCC(C#N)C(C)(C)O1 (configuration not stated) | > 100 µM |

tested on: Bovine viral diarrhea virus 1; test: Antiviral activity against Bovine viral diarrhea virus infected in MDBK cells assessed as inhibition of virus-induced cytopathogenicity after 3 to 4 days by MTT assay; format: functional, organism-based; conditions: Bovine viral diarrhea virus isolates and strains

| Structure (SMILES) | EC50 |
| --- | --- |
| CC1(c2nc3cc(Cl)c(Cl)cc3[nH]2)CCC(CO)C(C)(C)O1 (configuration not stated) | 46 µM |
| c1ccc2[nH]c(C3CCCCO3)nc2c1 (configuration not stated) | > 100 µM |
| c1ccc2c(c1)ncn2C1CCCCO1 (configuration not stated) | > 100 µM |
| Clc1cc2ncn(C3CCCO3)c2cc1Cl (configuration not stated) | > 100 µM |
| CC1(c2nc3ccccc3[nH]2)CCC(C(N)=O)C(C)(C)O1 (configuration not stated) | > 100 µM |
| CC1(c2nc3ccccc3[nH]2)CCC(C#N)C(C)(C)O1 (configuration not stated) | > 100 µM |

tested on: Human immunodeficiency virus 1; test: Antiviral activity against HIV1 infected in human MT4 cells assessed as inhibition of virus-induced cytopathogenicity after 4 days by MTT assay; format: functional, organism-based; conditions: Human immunodeficiency virus 1, MT4, 96 h
Summary of the method: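 MT-4 cells (1 × 10^4/well in RPMI) were infected acutely with HIV-1 IIIB, 100 CCID50 (m.o.i. 0.01), with serial dilutions from 100 µM, 1:5. After 4 days at 37 °C, protection from virus-induced cytopathogenicity was read by MTT. EC50 came from linear regression against untreated controls.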

| Structure (SMILES) | EC50 |
| --- | --- |
| CC1(c2nc3cc(Cl)c(Cl)cc3[nH]2)CCC(CO)C(C)(C)O1 (configuration not stated) | > 100 µM |
| c1ccc2[nH]c(C3CCCCO3)nc2c1 (configuration not stated) | > 100 µM |
| c1ccc2c(c1)ncn2C1CCCCO1 (configuration not stated) | > 100 µM |
| Clc1cc2ncn(C3CCCO3)c2cc1Cl (configuration not stated) | > 100 µM |
| CC1(c2nc3ccccc3[nH]2)CCC(C(N)=O)C(C)(C)O1 (configuration not stated) | > 100 µM |
| CC1(c2nc3ccccc3[nH]2)CCC(C#N)C(C)(C)O1 (configuration not stated) | > 100 µM |

tested on: not listed separately; test: Cytotoxicity against mock-infected african green monkey Vero 76 cells after 48 to 96 hrs by MTT assay; format: cell-based; conditions: chlorocebus sabaeus, mock-infected Vero 76 cells

| Structure (SMILES) | CC50 |
| --- | --- |
| CC1(c2nc3cc(Cl)c(Cl)cc3[nH]2)CCC(CO)C(C)(C)O1 (configuration not stated) | > 100 µM |
| c1ccc2[nH]c(C3CCCCO3)nc2c1 (configuration not stated) | > 100 µM |
| CC1(c2nc3ccccc3[nH]2)CCC(C(N)=O)C(C)(C)O1 (configuration not stated) | > 100 µM |
| CC1(c2nc3ccccc3[nH]2)CCC(C#N)C(C)(C)O1 (configuration not stated) | > 100 µM |

— ChEMBL document CHEMBL3351523 (Bioorg Med Chem, 2014)
